# Compounds with a hit are over-represented: about 2.2% of the library has one in this group of screens.
# Exocytosis inh – LAMP-1 surface exposure blockers, TALL-104 cells – cell-based, flow cytometry, MLPCN library, primary screen. TALL-104 LAMP-1 surface exposure; cells stimulated with thapsigargin and PMA. inhibition, % at 10 µM. hit rate 0.66% among 360,000;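 active = inhibition above about 55%, limit read from the data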
# ASAP1 inh – inhibitors of human ASAP1 ArfGAP activity, primary screen, biochemical, fluorescence polarization; Arf-GAP with SH3 domain, ANK repeat and PH domain-containing protein 1 (Homo sapiens), …; ASAP1-stimulated ARF1 GTP hydrolysis, GDP FP detection; inhibition, % at 16.5 µM; hit rate 0.19% among 360,000; AID 624377, 2012; in the data active = inhibition above about 25%;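 note: 0% = vehicle with enzyme and substrate and 100% = no enzyme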
# Target sequence (Q9ULH1 325-724 limits assumed): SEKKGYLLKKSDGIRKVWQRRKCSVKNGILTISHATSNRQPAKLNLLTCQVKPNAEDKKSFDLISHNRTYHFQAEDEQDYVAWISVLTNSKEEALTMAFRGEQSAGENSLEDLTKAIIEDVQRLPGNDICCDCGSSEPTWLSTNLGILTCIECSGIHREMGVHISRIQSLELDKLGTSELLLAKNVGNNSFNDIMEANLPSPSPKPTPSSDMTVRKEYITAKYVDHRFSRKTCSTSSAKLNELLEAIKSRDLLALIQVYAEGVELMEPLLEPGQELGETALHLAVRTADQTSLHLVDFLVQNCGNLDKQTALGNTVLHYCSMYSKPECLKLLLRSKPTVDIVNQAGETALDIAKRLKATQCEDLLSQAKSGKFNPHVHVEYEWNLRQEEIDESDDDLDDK
# ARFGAP1 inh – inhibitors of rat ARFGAP1 GAP activity, primary screen, biochemical, fluorescence polarization, GDP tracer. Arfgap1-stimulated ARF1 GTP hydrolysis, GDP FP detection. inhibition, % at 16.5 µM. hit rate 0.26% among 360,000. AID 651572, 2012;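 active = inhibition above a per-plate limit, mean inhibition of low control wells plus 3 SD, cut at about 25% in these data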;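 note: 0% = DMSO wells with enzyme and 100% = wells lacking Arfgap1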
# Target sequence (Q62848 1-136 limits assumed): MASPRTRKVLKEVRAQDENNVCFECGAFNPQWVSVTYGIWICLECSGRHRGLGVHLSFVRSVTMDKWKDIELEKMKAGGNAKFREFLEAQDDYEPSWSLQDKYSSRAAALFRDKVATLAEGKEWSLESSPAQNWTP
#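 Material: truncated rat Arfgap1 GAP domain; Incubation: compound-enzyme preincubation 20 min, reaction 120 min, detection 60 min, 25 °C; Read-out: percent inhibition of Arfgap1-stimulated GTP hydrolysis; Technique: FP, GDP Alexa 633 tracer displaced from anti-GDP antibody, 620/688 nm; Controls: No-Arfgap1 wells (100%) versus DMSO full-reaction wells (0%); Replication: single well per compound.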
# V-ATPase pHluor – regulators of yeast V-ATPase proton pumping, primary screen, pHLuorin cytosolic pH fluorescence | S. cerevisiae | response, % at 10 µM | hit rate 0.37% among 350,000 | AID 504577, 2011; in the data active = response mostly above about 7.3%, no sharp cut-off; inactive = mostly below about 5.4%; note: actives read high
# NRP1-CendR mod – modulators of CendR peptide binding to NRP-1, primary screen, biochemical, fluorescence polarization, uHTS. Neuropilin-1 (Homo sapiens), O14786. FAM-RPARPAR peptide binding to NRP-1. inhibition, % at 25 µM. hit rate 0.85% among 360,000. AID 602438, 2012;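 active = inhibition or corrected inhibition above about 18%, plus a signal ratio from 0.5 to 1.5, limit read from the data, passing the limit was not always enough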
# Exocytosis CP01 – inhibitors of lytic granule exocytosis, confirmation, TALL-104 cells, flow cytometry, Cherry Pick01; shares compounds with Exocytosis inh; LAMP-1 externalization; stimulated with PMA plus thapsigargin; inhibition, % at 10 µM; hit rate 11% among 1,500; AID 651954, 2012; in the data active = inhibition above about 60%;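 note: 0% = stimulated vehicle wells and 100% = unstimulated wells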
# * hit, by the source's call; . = no result shown.
SMILES,Exocytosis inh,ASAP1 inh,ARFGAP1 inh,V-ATPase pHluor,NRP1-CendR mod,Exocytosis CP01
CCCCS(=O)(=O)N1CCCc2nc(C)c(C)cc21,.,2,-8,.,.,.
CN(Cc1nc(-c2cccnc2)no1)S(=O)(=O)c1ccc(Br)cc1,-4,-2,-2,6,3,.
CCCCCCN1C[C@H](n2cc(-c3ccc(F)cc3)nn2)[C@@H](O)C[C@@H]1c1ccc(C)cc1,62*,11,2,-3,-14,-10
COC(=O)[C@@H]1C[C@@]2(O)[C@H](O)[C@H](O)[C@H](O)C[C@H]2N1Cc1ccc(-c2ccccc2)cc1,6,10,-6,-1,3,.
O=C(CCN1CCN(c2ccccc2)CC1)c1ccc(Br)cc1,56*,-6,-10,8,-2,12
COc1ccccc1CCN1CCCC(CN(C)CC(C)(C)CO)C1 (centres undefined),62*,-5,6,6,-4,-4
Cc1cccc(NC(=O)C2CC3CCC2C3)c1C (centres undefined),-1,12,14,2,1,.
CN1CCCCC(NC(=O)c2ccc(C#N)cc2)C1=O (centres undefined),.,0,0,.,.,.
CCN(CC)CCCNc1ccc(-c2nnc(-c3ccc(OCC(C)C)cc3)o2)cn1,62*,4,22,4,10,95*
CCOC(=O)C1c2cccc(O)c2CCN1C(C)=O (centres undefined),114*,-4,0,-1,-1,-13
CCN(c1ccc(OC)cc1)S(=O)(=O)c1ccc(-c2cc(C)no2)s1,75*,15,8,2,-17,-5
Cc1ccc(NC(=S)N2CCCC(c3nc4ccccc4[nH]3)C2)cc1 (centres undefined),1,4,-2,0,4,.
Cc1cc(N2CCNC[C@@H]2C)ccc1N1C[C@@H](C)O[C@@H](C)C1,.,-4,-5,.,.,.
CCOC(=O)N1CCN(CC(O)COc2ccccc2C(C)C)CC1 (centres undefined),1,-3,-7,6,-9,.
Cc1nc2ccccc2n1CC(=O)OCC(=O)NCc1ccccc1,1,5,-4,-1,9,.
CC(C)Oc1ccc(C(=O)CCN2CCOCC2)cc1,59*,2,-2,-4,-7,-11
O=C(CCCc1c[nH]c2ccccc12)NCCc1c[nH]c2ccccc12,80*,4,14,-1,-10,-14
CCOC(=O)c1[nH]c2ccc(OC)cc2c1NC(C)=O,1,-2,5,-2,3,.
CC1CC(C)CN(C(=S)Nc2ccc(OC(F)F)cc2)C1 (centres undefined),-1,8,-8,0,14,.
Cc1ccc(C(=O)N2[C@@H]3CN(C)C(=O)[C@@]2(C)[C@H]2C(=O)N(Cc4ccccc4)C(=O)[C@@H]32)cc1,-4,1,-12,-1,10,.
Clc1cccc(CN2CCc3c([nH]c4ccccc34)C2)c1,58*,6,4,-1,-4,-14
O=C1CC(Sc2nnnn2-c2ccccc2)C(=O)N1c1cccc(Cl)c1 (centres undefined),99*,1,7,1,-2,101*
Cc1cc(Nc2cccc([N+](=O)[O-])c2)cc(=O)n1-c1cccc([N+](=O)[O-])c1,.,10,11,.,.,.
O=[N+]([O-])c1ccc(N2CCN(CC3CCCCC3)CC2)cc1,63*,8,5,0,0,-4
Cc1ccc(C(=O)NNC(=S)NC(=O)c2ccco2)cc1,1,-9,-4,2,10,.
SMILES,Exocytosis inh,ASAP1 inh,ARFGAP1 inh,V-ATPase pHluor,NRP1-CendR mod,Exocytosis CP01
N#Cc1ccc(NC(=O)CCc2nc3ccccc3s2)cc1,0,4,8,-2,-5,.
COc1cc(CN(C)CC2CCCN(CCc3cccc(C(F)(F)F)c3)C2)ccc1O (centres undefined),56*,-4,5,-6,7,-3
O=C(Nc1ccc(-c2nc3ccccc3[nH]2)cc1)c1ccccc1NS(=O)(=O)c1ccc(F)cc1,68*,11,20,7,0,5
CS(=O)(=O)c1cnc(-c2ccccc2)nc1Sc1ccc(F)cc1,-8,-4,4,-3,6,.
CCn1c2ccccc2c2cc(NC(=O)CSc3nnc(-c4ccccc4)o3)ccc21,87*,-4,-8,0,7,-7
COc1ccc(CN2C[C@@]3(O)CC[C@@H](O)[C@@H](OC)[C@@H]3[C@@](C)(O)[C@@H]2CC=C(C)C)cc1,.,11,-4,.,.,.
O=C(Nc1nc2ccccc2n1CCN1CCOCC1)c1ccc(COc2ccccc2Br)o1,70*,22,5,.,-3,80*
Cc1noc(C(=O)N2CCN(Cc3ccc4c(c3)OCO4)CC2)c1Cl,2,1,-5,1,-1,.
CC(=O)N1CCN(c2ccc(N3CCN(C(C)=O)[C@H](C)C3)c(C)c2)[C@H](C)C1,.,-1,16,.,.,.
O=C1NC[C@H](Cc2ccccc2)N(CCc2cccc(F)c2)C1=O,61*,0,-3,-1,-6,-13
COc1cccc(C2Nc3ccccc3C(=O)N2c2ccc(F)cc2)c1O (centres undefined),66*,-1,5,0,-2,-10
CCN(CC)C(=O)C1=C(C)N(Cc2ccc(F)cc2)C(=O)C(CC(=O)NCCN2CCOCC2)C1 (centres undefined),20,-4,-9,0,-14,.
COc1ccccc1NC(=S)N1CCN(C/C=C/c2ccccc2)CC1,2,-3,-8,0,9,.
CC(C)C(=O)c1cc2c(cc1NC(=O)c1cccs1)OCCO2,75*,-13,-8,3,6,-11
CN(C)CCC(=O)N1c2ccccc2Sc2ccc(C(F)(F)F)cc21,67*,1,3,0,1,-13
O=C(c1ccc(F)cc1F)N1CCN(c2ccccn2)CC1,9,-9,-8,3,4,.
